Shown are actives, neighbours in structure and some others; about 1.7% of the full set was active somewhere.
Rpn11 block: Rpn11 (PSMD14) deubiquitinase inhibitors, primary screen, biochemical, fluorescence polarization, uHTS; human 26S proteasome, Ub4-pepOG fluorescence polarization; 20S core pre-blocked with epoxomicin; calls only at 20 µM; hit rate 0.59% among 360,000; 26S proteasome non-ATPase regulatory subunit 14 (Homo sapiens), O00487;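 active means inhibition at 20 µM, scaled to each plate's controls, above about 33%, limit read from the data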
IDE act: human IDE activators in live cells, primary screen, fluorescence polarization, HEK cells, FAbeta-B substrate | FAbeta-B cleavage; 0% vehicle, 100% cell-free pure enzyme wells | activation, % at 5.96 µM | hit rate 0.073% among 340,000 | AID 493087, 2011;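 active means activation above the mean of all tested compounds plus 3 SD, set per screening campaign, cut at about 17% in these data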
CSN deneddyl inh: inhibitors of CSN-mediated cullin deneddylation, primary screen, biochemical, fluorescence polarization, uHTS; inhibition, % at 12.5 µM; Purified CSN, SCF-Nedd8-OG deneddylation; COP9 signalosome complex subunit 5 (Homo sapiens), Q92905; hit rate 0.38% among 360,000;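 active means pattern-corrected inhibition above about 35%, with an unprinted fluorescence ratio check between 0.5 and 1.5, limit read from the data, passing the limit was not always enough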;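 further: 0% = enzyme with substrate and 100% = substrate without enzyme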
Target sequence (Q92905 whole entry, looked up, one chain of several): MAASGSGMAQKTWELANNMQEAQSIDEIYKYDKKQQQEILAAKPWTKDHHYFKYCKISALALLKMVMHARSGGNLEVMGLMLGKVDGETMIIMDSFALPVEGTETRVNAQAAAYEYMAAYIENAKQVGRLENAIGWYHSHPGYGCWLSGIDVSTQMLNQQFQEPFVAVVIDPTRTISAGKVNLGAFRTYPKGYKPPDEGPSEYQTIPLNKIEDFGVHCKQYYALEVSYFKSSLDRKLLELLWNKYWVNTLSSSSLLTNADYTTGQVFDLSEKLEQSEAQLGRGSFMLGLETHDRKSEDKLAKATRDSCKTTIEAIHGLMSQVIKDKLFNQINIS
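Assay system: HEK293T-derived human Csn5 enzyme; quantity: 0.24 nM enzyme; medium: Tris/NaCl/DTT buffer, pH 7.5; also added: substrate SCFSkp2-Nedd8OG, 10 nM; doses: 12.5 µM compound; schedule: 90 min reaction at room temperature; signal: FP; read-out: % inhibition of substrate cleavage by Csn5; benchmarks: substrate-only high control, full reaction low control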
HNF4A DNA FP: change in binding of human HNF4A to DNA, primary screen, biochemical, fluorescence polarization, FITC-DNA; hit rate 0.3% among 360,000; Hepatocyte nuclear factor 4-alpha (Homo sapiens), P41235; activity change, % at 10 µM; 1 h; in the data active means activity change above about 30%, passing the limit was not always enough
TPT1 inhibitor: Candida albicans TPT1 enzyme inhibitors, primary screen, biochemical, fluorescence polarization; inhibition, % at 5 µM; tRNA 2'-phosphotransferase TPT1 (Candida albicans SC5314); recombinant caTPT1, FP RNA substrate dephosphorylation; hit rate 0.81% among 300,000; AID 1962, 2009;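 active means inhibition above the mean of all tested compounds plus 3 SD, set per screening campaign, cut at about 24% in these data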;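 further: plate controls were DMSO alone for no effect and ferristatin control at 100 nM for full effect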
IDE inh: human IDE inhibitors in live cells, primary screen, fluorescence polarization, HEK cells, FAbetaB substrate; Insulin-degrading enzyme (Homo sapiens), P14735; FAbetaB cleavage; inhibition, % at 5.59 µM; hit rate 0.41% among 320,000; AID 434962, 2010;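 active means percent inhibition above the average of all tested compounds plus 3 SD, set per screening campaign, cut at about 16% in these data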;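 further: IDE supplied by intact live HEK cells; FP after avidin binding of uncleaved biotin substrate so inhibition keeps polarization high; 0% = DMSO wells and 100% = 60 µM reference IDE inhibitor Ii1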
* marks the source's active call; other numbers are inactive results; ! = not active in a repeat.

CC(C)Cn1c(N)c(C(=O)CSc2nc3ccccc3n2C)c(=O)n(C)c1=O was read as Rpn11 block inactive, IDE act 1, CSN deneddyl inh -4, HNF4A DNA FP 48*, TPT1 inhibitor 0 and IDE inh 4.
For COc1cccc(CN2CCN(C(=O)c3cc(-c4cccnc4)nc4ccc(C)cc34)CC2)c1 the results were Rpn11 block inactive, IDE act 1, CSN deneddyl inh 2, HNF4A DNA FP 3, TPT1 inhibitor 0 and IDE inh 3.
`O=C(CCN=C1NS(=O)(=O)c2ccccc21)OCC(=O)c1ccccc1` gave Rpn11 block inactive, IDE act 4, CSN deneddyl inh -4, HNF4A DNA FP 1, TPT1 inhibitor -1 and IDE inh -7.
Screening CC(C)Oc1ccc(C(=O)Nc2ccc(N3CCCCC3)cc2)cc1 returned Rpn11 block inactive, IDE act 1, CSN deneddyl inh -11, HNF4A DNA FP 82*, TPT1 inhibitor -3 and IDE inh 6.
`CCN1CCc2nc(NC(=O)CC(c3ccccc3)c3ccccc3)sc2C1` gave Rpn11 block inactive, IDE act 5, CSN deneddyl inh 5, HNF4A DNA FP 5, TPT1 inhibitor 16 and IDE inh 0.
For O=C1Cc2ccccc2C(=O)N1 the results were CSN deneddyl inh 35* and HNF4A DNA FP 3.
For CC(C)CCN1C(=O)c2cccc3c(N)ccc(c23)C1=O the results were Rpn11 block inactive, IDE act 54*, CSN deneddyl inh -75, HNF4A DNA FP -114, TPT1 inhibitor -42 and IDE inh -22.
CCCCCCSc1cc(-c2nc3cnccn3c2NCCCC)ccc1OC was read as Rpn11 block inactive, IDE act 20*, CSN deneddyl inh 2, HNF4A DNA FP 11 and IDE inh -1.
For CC(=O)c1ccc(N2CCN(C(=O)C3CCN(S(=O)(=O)Cc4ccccc4)CC3)CC2)cc1 the results were Rpn11 block inactive, IDE act -6, CSN deneddyl inh 92*, HNF4A DNA FP 6, TPT1 inhibitor 2 and IDE inh 3.
For O=C1CCCCC1Nc1ccc(Cl)cc1 (configuration not stated) the results were Rpn11 block inactive, IDE act -3, CSN deneddyl inh 4 and HNF4A DNA FP 0.
For COc1ccc(C(=O)N/N=C/c2cc3ccccc3[nH]c2=O)cc1 the results were Rpn11 block inactive, IDE act 30*, CSN deneddyl inh 2, HNF4A DNA FP 0, TPT1 inhibitor -3 and IDE inh 0.
For CCc1nc2ccccc2c(C(=O)OCC(=O)N(CCOC)c2c(N)n(Cc3ccccc3)c(=O)[nH]c2=O)c1C the results were Rpn11 block inactive, IDE act -2, CSN deneddyl inh active and HNF4A DNA FP -1.

Assay outcomes from PubChem.
